The nature of series [1]: Plasma ONO-5334 pharmacokinetics. The format is in vivo, healthy postmenopausal women. The note with it: day 5, 150 mg SRT, morning regimen. The gist of the method: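 Oral sustained-release tablet, 150 mg once daily for 5 days per period, fed. Randomized crossover with ≥10-day washout. Blood taken via IV cannula over 12 h on day 1 and 24 h on day 5, hourly 1–6 h postdose. Plasma solid-phase extracted and assayed by validated LC-MS/MS (LLOQ 0.02 ng/mL). Cmax, Tmax and AUC24h derived noncompartmentally; day-5 morning/evening geometric mean ratios with 90% CI by ANOVA; Tmax by Wilcoxon signed rank test.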

Series [2] deals with serum CTX-I. Description: Serum CTX-I bone resorption marker. In kind it is in vivo, healthy postmenopausal women. The note with it: for time over which >60% suppression of CTX-I was sustained: 150-mg SRT for 5 days. Summed up: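 Serum CTX-I was measured by CrossLaps ELISA. Baseline profile on day −1 via cannula at set clock times over 24 h, ending just before the first dose (08:00 morning, 20:00 evening period). Results expressed as % change from clock-time-matched baseline; 24-h AUE compared morning vs evening by ANCOVA, with post-hoc repeated-measures analysis.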

In series [3] the test system is urinary CTX-I. Description: Urinary CTX-I/creatinine bone resorption marker. The format is in vivo, healthy postmenopausal women. The following applies: 150 mg SRT once daily 5 days. Summed up:
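Urinary CTX-I was measured by Urine CrossLaps ELISA and normalized to creatinine. Baseline urine was taken on day −1, and postdose urine on days 1 and 5, with collection at 08:00 (morning dosing) or 20:00 (evening dosing). Dosing was 150 mg sustained-release tablet once daily for 5 days, fed. Results expressed as % change from time-matched baseline; 24-h AUE compared by ANCOVA, with post-hoc repeated-measures analysis.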

Series [4] is described as follows: Safety assessments / adverse events. In kind it is in vivo, healthy postmenopausal women. The note with it: 150 mg once daily for 5 days per period. Summed up: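 Each crossover period (5 days' dosing) included clinical laboratory tests, vital signs, 12-lead ECG and physical examination on admission and at follow-up. Vital signs were also taken at baseline, on all treatment days and at discharge. Adverse events were coded with MedDRA version 14.1. Fourteen subjects were in the safety analysis, and data were summarized in SAS.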

For series [5] the following is noted: 100 mg sustained-release tablet (SRT), morning, repeat administration ref 7, 8; cited from earlier work.
The subject of series [6] is serum CTX-I. The following applies: cited from earlier work; for serum CTX reduction: postmenopausal women.
The test system of the next series is bone strength. The note with it: ovariectomized rats ref 5; cited from earlier work.
The test system of series [7] is bone mineral density (BMD). The note with it: postmenopausal women with osteoporosis, 24 months of therapy ref 6; cited from earlier work.
Series [8] relates to urinary CTX-I. The following applies: 12 weeks of treatment, healthy postmenopausal women ref 30; cited from earlier work.
The test system of a further series is bone resorption markers. The note with it: premenopausal women ref 14, cited from earlier work.
Series [9] has as its system serum CTX-I. The note with it: oral calcitonin, healthy postmenopausal women ref 15; cited from earlier work.

Like-named read-outs stand apart in the source and are kept apart here.

The source of these data is publication PMC4715857 (Osteoporosis International, 2015).

In the case of `C[C@@H]1CS/C(=N\NC(=O)C(=O)[C@@H](NC(=O)C2CCCCCC2)C2CCOCC2)N1C` [ONO-5334], in series [1], the “mean trough plasma concentration” value is 9.4 ng/mL. In the series on serum CTX-I [2] (150 mg SRT once daily 5 days), the “greater suppression of 24-h serum CTX-I AUE, morning than evening” value came out at 6%. Further, in the series with serum CTX-I [2] (150-mg SRT), the “duration of impact on bone resorption” value is recorded as not below 24 h. In the series with serum CTX-I [2] (after morning and evening administration), the “time of lowest serum CTX-I levels postdose” value was determined as 8 h. The “plasma ONO-5334 concentration required to produce 60% reduction of serum CTX-I” value with serum CTX-I [2] (day 5, scatter plot of plasma concentration vs serum CTX-I %CFB, both regimens) is recorded as not below 10 ng/mL. Further, the “time over which >60% suppression of CTX-I was sustained” value in the series on serum CTX-I [2] (evening administration) came to 12 h. Besides, the “CTX-I suppression over 24 h” value in the series on serum CTX-I [2] (morning administration, 150 mg SRT for 5 days) is reported as more than 60%. For the same compound, the “time over which >60% suppression of CTX-I was sustained” value in the series with serum CTX-I [2] (morning administration) is listed as 24 h. Besides, the “greater suppression of 24-h urinary CTX-I/creatinine AUE, morning than evening” value with urinary CTX-I [3] was 7%. In [4], the “laboratory safety data, vital signs, electrocardiogram or physical examinations” value is listed as “no clinically relevant” and the safety findings result is given as “no safety findings of concern”. Further, in series [5], the mean half-life is 15 h and the “median time to maximum plasma concentration (Tmax)” value is 4 h. Also, the “suppression of serum CTX-I” value in the series on serum CTX-I [6] is given as “approximately 60%”. In the series on bone strength, the “effect on bone strength” value is “improved bone strength”. Besides, in series [7], the “effect on cortical and trabecular bone mineral density (BMD)” value is “significantly improved”.
With `NCCCC(O)(P(=O)(O)O)P(=O)(O)O` [alendronate], the “Serum CTX-I decreases” value with serum CTX-I [6] (following 30–36 months of therapy ref 28, 29) is 67–70%. In addition, in the series on urinary CTX-I [8], the “urinary CTX-I reduction” value was 53%.
For the compound `CCCN1CCN(c2ccc(C(=O)NC3(C(=O)NCC#N)CCCCC3)cc2)CC1` [balicatib], the “serum CTX reduction” value in the series with serum CTX-I [6] (1-year study ref 22) was 61%.
Consider `[Ca]` [elemental calcium, calcium], for which the “effect on bone resorption” value is “suppressed nighttime increases of bone resorption” in the series on bone resorption markers (1000 mg at bedtime) and “no effect” in the series on bone resorption markers (1000 mg, morning administration).
Take `CC(C)(F)C[C@H](N[C@@H](c1ccc(-c2ccc(S(C)(=O)=O)cc2)cc1)C(F)(F)F)C(=O)NC1(C#N)CC1` [odanacatib]: in the series on serum CTX-I [6], the “suppression of serum CTX-I” value is “approximately 60%”. For the same compound, the “continuous reductions of serum CTX-I” value in the series with serum CTX-I [6] (postmenopausal women with low BMD, following 5 years of treatment ref 4) is listed as 55%. Moreover, in the series with serum CTX-I [6] (postmenopausal women with low BMD, once-weekly, most of the first year of treatment ref 25), the “reductions of serum CTX-I” value is recorded as more than 60%. In addition, in the series with serum CTX-I [6] (single or repeated doses for 3 weeks ref 23, 24), the “serum CTX reduction” value is given as 62–66%.
With calcitonin [oral calcitonin], the “duration of impact on bone resorption” value in the series with serum CTX-I [9] is “about 12 h”.
